From ChEMBL document CHEMBL1157864, “Synthesis of some novel 2-substituted-5-[isopropylthiazole] clubbed 1,2,4-triazole and 1,3,4-oxadiazoles as potential antimicrobial and antitubercular agents” (Eur J Med Chem, 2010)
In brackets after ≈: the same amount, converted by molar mass.

Legend:
Format in all cases: functional
Staphylococcus aureus = test: Antimicrobial activity against Staphylococcus aureus ATCC 11632 after 24 hrs by broth microdilution assay; conditions: ATCC 11632, 24 h
In short: (§1)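 Broth dilution MIC. Stock is 10 mg compound in 1 mL DMSO, serially diluted in Mueller–Hinton broth for bacteria or Sabouraud liquid medium for yeasts and mould. Tubes are inoculated at 10⁵ cfu/mL and incubated at 37 °C for 24 h. Controls are medium alone and medium with DMSO at matching dilutions. MIC is the lowest concentration giving complete growth inhibition.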

Enterococcus faecalis = test: Antimicrobial activity against Streptococcus faecalis ATCC 14506 after 24 hrs by broth microdilution assay; conditions: ATCC 14506, 24 h; in short: as §1
Bacillus subtilis = test: Antimicrobial activity against Bacillus subtilis ATCC 60511 after 24 hrs by broth microdilution assay; conditions: ATCC 60511, 24 h; in short: as §1
Klebsiella pneumoniae = test: Antimicrobial activity against Klebsiella pneumoniae ATCC 10031 after 24 hrs by broth microdilution assay; conditions: ATCC 10031, 24 h; in short: as §1
Escherichia coli = test: Antimicrobial activity against Escherichia coli ATCC 10536 after 24 hrs by broth microdilution assay; conditions: ATCC 10536, 24 h; in short: as §1
Pseudomonas aeruginosa = test: Antimicrobial activity against Pseudomonas aeruginosa ATCC 10145 after 24 hrs by broth microdilution assay; conditions: ATCC 10145, 24 h; in short: as §1
Saccharomyces cerevisiae = test: Antimicrobial activity against Saccharomyces cerevisiae ATCC 9763 after 24 hrs by broth microdilution assay; conditions: ATCC 9763, 24 h; in short: as §1
Candida tropicalis = test: Antimicrobial activity against Candida tropicalis ATCC 1369 after 24 hrs by broth microdilution assay; conditions: ATCC 1369, 24 h; in short: as §1
Aspergillus niger = test: Antimicrobial activity against Aspergillus niger ATCC 6275 after 24 hrs by broth microdilution assay; conditions: ATCC 6275, 24 h; in short: as §1
[1] = test system: Mycobacterium tuberculosis; test: Antimycobacterial activity against Mycobacterium tuberculosis H37Rv after 21 days by broth dilution assay; conditions: 504 h
In short: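 Middlebrook 7H9 broth with 10% albumin-dextrose-catalase and 0.2% glycerol; frozen culture thawed, diluted to 10⁵ cfu/mL and used as inoculum. Compounds taken up in DMSO and diluted twice in broth, 1.3% DMSO final. Incubated at 37 °C. Growth judged by eye against drug-free and inoculum-free controls and isoniazid. MIC is the lowest concentration inhibiting ≥99% of the starting population.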

Row | SMILES | MIC (Staphylococcus aureus) [µg/mL] | MIC (Enterococcus faecalis) [µg/mL] | MIC (Bacillus subtilis) [µg/mL] | MIC (Klebsiella pneumoniae) [µg/mL] | MIC (Escherichia coli) [µg/mL] | MIC (Pseudomonas aeruginosa) [µg/mL] | MIC (Saccharomyces cerevisiae) [µg/mL] | MIC (Candida tropicalis) [µg/mL] | MIC (Aspergillus niger) [µg/mL] | MIC [1] [µg/mL]
1 | CC(C)c1csc(-c2nnc3sc(-c4ccc(O)cc4)nn23)n1 | 250 (≈ 728 µM) | 125 (≈ 364 µM) | 125 (≈ 364 µM) | 125 (≈ 364 µM) | 125 (≈ 364 µM) | 125 (≈ 364 µM) | 250 (≈ 728 µM) | 125 (≈ 364 µM) | 125 (≈ 364 µM) | 62.5 (≈ 182 µM)
2 | COc1ccc(-c2nn3c(-c4nc(C(C)C)cs4)nnc3s2)cc1 | 31.2 (≈ 87.4 µM) | 16 (≈ 44.8 µM) | 125 (≈ 350 µM) | 31.2 (≈ 87.4 µM) | 125 (≈ 350 µM) | 31.2 (≈ 87.4 µM) | 16 (≈ 44.8 µM) | 16 (≈ 44.8 µM) | 31.2 (≈ 87.4 µM) | 31.2 (≈ 87.4 µM)
3 | CC(C)c1csc(-c2nnc(S)n2/N=C/c2ccccc2)n1 | 250 (≈ 759 µM) | 31.2 (≈ 94.9 µM) | 31.2 (≈ 94.9 µM) | 31.2 (≈ 94.9 µM) | 62.5 (≈ 190 µM) | 31.2 (≈ 94.9 µM) | 125 (≈ 379 µM) | 62.5 (≈ 190 µM) | 62.5 (≈ 190 µM) | 62.5 (≈ 190 µM)
4 | CC(C)c1csc(-c2nnc3sc(-c4ccccc4)nn23)n1 | 125 (≈ 382 µM) | 16 (≈ 48.9 µM) | 16 (≈ 48.9 µM) | 125 (≈ 382 µM) | 125 (≈ 382 µM) | 31.2 (≈ 95.4 µM) | 125 (≈ 382 µM) | 125 (≈ 382 µM) | 31.2 (≈ 95.4 µM) | 62.5 (≈ 191 µM)
5 | CC(C)c1csc(-c2nnc(S)n2/N=C/C=C/c2ccccc2)n1 | 8 (≈ 22.5 µM) | 31.2 (≈ 87.9 µM) | 8 (≈ 22.5 µM) | 4 (≈ 11.3 µM) | 4 (≈ 11.3 µM) | 16 (≈ 45 µM) | 31.2 (≈ 87.9 µM) | 31.2 (≈ 87.9 µM) | 125 (≈ 352 µM) | 4 (≈ 11.3 µM)
6 | CC(C)c1csc(-c2nnc(S)n2/N=C/c2ccc[nH]2)n1 | 31.2 (≈ 98.1 µM) | 31.2 (≈ 98.1 µM) | 62.5 (≈ 196 µM) | 31.2 (≈ 98.1 µM) | 62.5 (≈ 196 µM) | 62.5 (≈ 196 µM) | 31.2 (≈ 98.1 µM) | 62.5 (≈ 196 µM) | 16 (≈ 50.2 µM) | 31.2 (≈ 98.1 µM)
7 | COc1cc(/C=N/n2c(S)nnc2-c2nc(C(C)C)cs2)ccc1O | 250 (≈ 666 µM) | 125 (≈ 333 µM) | 125 (≈ 333 µM) | 125 (≈ 333 µM) | 125 (≈ 333 µM) | 125 (≈ 333 µM) | 250 (≈ 666 µM) | 125 (≈ 333 µM) | 125 (≈ 333 µM) | 62.5 (≈ 166 µM)
8 | CC(C)c1csc(-c2nnc3sc(-c4ccc(Cl)cc4)nn23)n1 | 8 (≈ 22.1 µM) | 16 (≈ 44.2 µM) | 8 (≈ 22.1 µM) | 16 (≈ 44.2 µM) | 16 (≈ 44.2 µM) | 8 (≈ 22.1 µM) | 31.2 (≈ 86.4 µM) | 31.2 (≈ 86.4 µM) | 125 (≈ 345 µM) | 8 (≈ 22.1 µM)
9 | COc1ccc(/C=N/n2c(S)nnc2-c2nc(C(C)C)cs2)cc1 | 31.2 (≈ 86.9 µM) | 31.2 (≈ 86.9 µM) | 31.2 (≈ 86.9 µM) | 16 (≈ 44.5 µM) | 31.2 (≈ 86.9 µM) | 31.2 (≈ 86.9 µM) | 62.5 (≈ 174 µM) | 62.5 (≈ 174 µM) | 62.5 (≈ 174 µM) | 31.2 (≈ 86.9 µM)
10 | CC(C)c1csc(-c2nnc(S)n2/N=C/c2ccccc2O)n1 | 250 (≈ 724 µM) | 250 (≈ 724 µM) | 250 (≈ 724 µM) | 250 (≈ 724 µM) | 250 (≈ 724 µM) | 250 (≈ 724 µM) | 125 (≈ 362 µM) | 125 (≈ 362 µM) | 125 (≈ 362 µM) | 62.5 (≈ 181 µM)
11 | CC(C)c1csc(-c2nnc(S)n2-c2ccccc2)n1 | 16 (≈ 52.9 µM) | 125 (≈ 413 µM) | 16 (≈ 52.9 µM) | 31.2 (≈ 103 µM) | 16 (≈ 52.9 µM) | 31.2 (≈ 103 µM) | 8 (≈ 26.5 µM) | 16 (≈ 52.9 µM) | 16 (≈ 52.9 µM) | 31.2 (≈ 103 µM)
12 | CSc1nnc(-c2nc(C(C)C)cs2)n1-c1ccccc1 | 16 (≈ 50.6 µM) | 16 (≈ 50.6 µM) | 31.2 (≈ 98.8 µM) | 31.2 (≈ 98.8 µM) | 62.5 (≈ 198 µM) | 16 (≈ 50.6 µM) | 16 (≈ 50.6 µM) | 16 (≈ 50.6 µM) | 31.2 (≈ 98.8 µM) | 62.5 (≈ 198 µM)
13 | O=C(O)c1cn(C2CC2)c2cc(N3CCNCC3)c(F)cc2c1=O [CIPROFLOXACIN] | ≤ 5 | ≤ 5 | ≤ 1 | ≤ 1 | ≤ 1 | 5 (≈ 15.1 µM) | – | – | – | –
14 | OC(Cn1cncn1)(Cn1cncn1)c1ccc(F)cc1F [FLUCONAZOLE] | – | – | – | – | – | – | ≤ 1 | ≤ 1 | ≤ 1 | –
15 | NNC(=O)c1ccncc1 [ISONIAZID] | – | – | – | – | – | – | – | – | – | 0.25 (≈ 1.82 µM)
16 | CCn1cc(C(=O)O)c(=O)c2cc(F)c(N3CCNCC3)cc21 [NORFLOXACIN] | 5 (≈ 15.7 µM) | 5 (≈ 15.7 µM) | ≤ 1 | ≤ 1 | ≤ 1 | 5 (≈ 15.7 µM) | – | – | – | –
